Experimental findings from ChEMBL document CHEMBL3085712, “Protein tyrosine phosphatase 1B (PTP1B) inhibitors from Morinda citrifolia (Noni) and their insulin mimetic activity” (J Nat Prod, 2013) are described below.

In test [1] the test system is 3T3-L1. The test is described as follows: Increase in 2-NBDG uptake in mouse 3T3L1 cells after 30 mins by fluorescence spectrophotometry. It counts as functional, cell-based. Put shortly: (§1)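 Mouse 3T3-L1 preadipocytes were differentiated with insulin, IBMX, dexamethasone, rosiglitazone and 10% FBS, then used 7 days after induction at 3 × 10^4 cells/well. Cells were starved 3 h in low-glucose serum-free DMEM, treated 30 min, then given 50 μM 2-NBDG for 1 h (90 min total). After lysis in 0.1 M K3PO4/1% Triton X-100, fluorescence was read at ex 450/em 535 nm; fold versus DMSO; triplicates, mean ± SD.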

Test [2] concerns 3T3-L1. The experiment in a line: Increase in 2-NBDG uptake in mouse 3T3L1 cells at 400 ug/ml after 30 mins by fluorescence spectrophotometry relative to DMSO-treated control. It counts as functional. In outline: as §1
In test [3] the target is T1, Tyrosine-protein phosphatase non-receptor type 1 (Homo sapiens, UniProt P18031).
T1 sequence (P18031 whole entry): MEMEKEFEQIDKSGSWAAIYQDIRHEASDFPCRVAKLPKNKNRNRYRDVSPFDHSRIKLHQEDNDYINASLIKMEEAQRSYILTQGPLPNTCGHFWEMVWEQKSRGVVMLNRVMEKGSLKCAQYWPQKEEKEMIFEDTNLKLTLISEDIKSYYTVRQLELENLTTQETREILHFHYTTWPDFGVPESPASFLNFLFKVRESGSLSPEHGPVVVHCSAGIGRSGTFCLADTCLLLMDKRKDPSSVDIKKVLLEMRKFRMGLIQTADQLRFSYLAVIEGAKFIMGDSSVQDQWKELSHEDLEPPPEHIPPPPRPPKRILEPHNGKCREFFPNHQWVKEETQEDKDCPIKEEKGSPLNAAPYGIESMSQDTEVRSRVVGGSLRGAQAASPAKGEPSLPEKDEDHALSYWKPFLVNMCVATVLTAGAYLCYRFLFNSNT
The test is described as follows: Inhibition of PTP1B (unknown origin) assessed as p-nitrophenol release from pNPP substrate after 30 mins by spectrophotometry. In outline:
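Commercial PTP1B (0.05–0.1 μg) was incubated with 4 mM p-NPP in 50 mM citrate pH 6.0, 1 mM DTT, 0.1 M NaCl and 1 mM EDTA at 37 °C for 30 min. IC50 came from a seven-concentration curve; triplicates, mean ± SD.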

Consider `Oc1ccc([C@H]2OC[C@H]3[C@@H]2CO[C@H]3c2ccc(O)c(O)c2)cc1O`, for which the Activity result with 3T3-L1 [1] is “Dose-dependent effect”. Also, the “fold change (FC)” value with 3T3-L1 [2] (in the assay text read “at 20 uM” for “at 400 ug/ml”) was found to be 1.52. Also, the IC50 in test [3] (read-out: IC50) came to 21.9 µM.

In the case of `Oc1ccc([C@@H]2OC[C@@H]3[C@H]2CO[C@H]3c2ccc(O)c(O)c2)cc1O`, the IC50 in test [3] (read-out: IC50) was > 30 µM.

In the case of `O=C(O)/C=C/c1ccc2c(c1)O[C@@H](CO)[C@@H](c1ccc(O)c(O)c1)O2`, the IC50 in test [3] (read-out: IC50) was > 30 µM.

Turning to `COc1cc([C@H]2Oc3ccc(/C=C/C(=O)O)cc3O[C@@H]2CO)ccc1O`, the IC50 in test [3] (read-out: IC50) was > 30 µM.

In the case of `COc1cc([C@H]2Oc3ccc(C(=O)O)cc3O[C@@H]2CO)ccc1O`, the IC50 in test [3] (read-out: IC50) turned out to be 19.6 µM.

For the compound `O=C1O[C@@H](c2ccc(O)c(O)c2)[C@@H]2CO[C@@H](c3ccc(O)c(O)c3)[C@H]12`, the IC50 entry in test [3] was “Not Active”.

`COc1cc([C@H]2OC[C@H]3[C@@H]2CO[C@@H]3c2cc(OC)c(OC)c(OC)c2)cc(OC)c1OC`: the Activity entry with 3T3-L1 [1] is “Dose-dependent effect”. Besides, the “fold change (FC)” value with 3T3-L1 [2] is given as 1.45. Moreover, the IC50 in test [3] (read-out: IC50) was found to be 16.8 µM.

Turning to `O=C(O)/C=C/c1ccc2c(c1)O[C@@H](CO)[C@H](c1ccc(O)c(O)c1)O2` (relative stereo), the IC50 in test [3] (read-out: IC50) was > 30 µM.

Regarding `COc1cc([C@H]2Oc3ccc(CCCO)cc3O[C@@H]2CO)ccc1O` (relative stereo), the IC50 in test [3] (read-out: IC50) is > 30 µM.

Turning to `O=C1O[C@@H](c2ccc(O)c(O)c2)[C@H](CO)/C1=C\c1ccc(O)c(O)c1` (relative stereo), in test [3], the IC50 entry is “Not Active”.

As for `COc1cc([C@@H]2OC[C@H]3[C@@H]2CO[C@H]3c2ccc(O)c(OC)c2)ccc1O` [(-)-PINORESINOL], in test [3] (read-out: IC50), the IC50 is 18.7 µM.

Take `O=C/C=C/c1ccc2c(c1)O[C@@H](CO)[C@H](c1ccc(O)c(O)c1)O2` [AMERICANIN A]: the IC50 entry in test [3] is recorded as “Not Active”.

`CN(CCOc1ccc(CC2SC(=O)NC2=O)cc1)c1ccccn1` (configuration not stated) [ROSIGLITAZONE]: the “fold change (FC)” value in the test on 3T3-L1 [2] is 1.7.

`COc1cc([C@H]2OC[C@H]3[C@@H]2CO[C@@H]3c2cc(OC)c(O)c(OC)c2)cc(OC)c1O` [SYRINGARESINOL]: the Activity result in the test with 3T3-L1 [1] is “Dose-dependent effect”. In the test on 3T3-L1 [2], the “fold change (FC)” value is 1.46. The IC50 in test [3] (read-out: IC50) came out at 15 µM.

`C[C@H]1[C@H](C)CC[C@]2(C(=O)O)CC[C@]3(C)C(=CC[C@@H]4[C@@]5(C)CC[C@H](O)C(C)(C)[C@@H]5CC[C@]43C)[C@H]12` [URSOLIC ACID]: the Activity entry in the test on 3T3-L1 [1] is “Dose-dependent effect”. In the test with 3T3-L1 [2], the “fold change (FC)” value was determined as 1.82.
